Here are results for 17 molecules from ChEMBL document CHEMBL3875221, “New N- and O-arylpiperazinylalkyl pyrimidines and 2-methylquinazolines derivatives as 5-HT7 and 5-HT1A receptor ligands: Synthesis, structure-activity relationships, and molecular modeling studies” (Bioorg Med Chem, 2017).

Test [1] has as its target T1, 5-hydroxytryptamine receptor 7 (Homo sapiens, UniProt P34969). Put plainly: Antagonist activity at recombinant human 5-HT7 receptor expressed in HEK293 cells assessed as inhibition of 5-CT-induced increase in cAMP level at 10^-6M after 30 mins by TR-FRET assay relative to control. It is filed as functional, cell-based. In outline: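 Stably transfected HEK293 cells in stimulation buffer (HBSS, 5 mM HEPES, 0.5 mM IBMX, 0.1% BSA) exposed to 10 nM 5-CT with test ligand for 30 min at room temperature. Lysis with Eu-cAMP/ULight-anti-cAMP, 1 h, then TR-FRET readout of cAMP.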
For orientation: cAMP levels reflect the balance of adenylyl cyclase and phosphodiesterase activity.

The target in test [2] is T2, 5-hydroxytryptamine receptor 1A (Homo sapiens, UniProt P08908).
T2 sequence (P08908 whole entry): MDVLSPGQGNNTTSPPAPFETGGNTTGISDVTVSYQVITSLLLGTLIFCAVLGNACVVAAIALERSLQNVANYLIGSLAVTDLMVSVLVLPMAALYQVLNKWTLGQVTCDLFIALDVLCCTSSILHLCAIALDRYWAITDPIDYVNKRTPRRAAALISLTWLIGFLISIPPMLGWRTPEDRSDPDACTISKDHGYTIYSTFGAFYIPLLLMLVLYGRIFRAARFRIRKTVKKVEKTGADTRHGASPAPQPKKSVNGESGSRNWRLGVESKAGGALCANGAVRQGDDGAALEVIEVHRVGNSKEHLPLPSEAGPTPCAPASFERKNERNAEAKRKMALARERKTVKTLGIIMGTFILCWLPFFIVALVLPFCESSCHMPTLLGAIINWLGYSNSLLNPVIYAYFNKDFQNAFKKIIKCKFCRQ
Put plainly: Displacement of [3H]-8-OH-DPAT from recombinant human 5-HT1A receptor expressed in CHOK1 cell membranes after 1 hr by liquid scintillation counting method. Also on record: species or system CHO-K1. (In a radioligand displacement assay an active substance lowers the binding of a labelled ligand.)

The target in test [3] is T1, 5-hydroxytryptamine receptor 7. Put plainly: Displacement of [3H]-5-HT from recombinant human 5-HT7A receptor expressed in CHOK1 cell membranes after 40 mins by liquid scintillation counting method. Also on record: species or system CHO-K1. In a few lines:
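Membranes (15 µg protein/sample) in 50 mM Tris-HCl pH 7.4 with 4 mM MgCl2, incubated 40 min at 27 °C with [3H]-5-HT (5 nM final). Nonspecific binding with 10 µM serotonin. Stopped by vacuum filtration on PEI-soaked GF/C filters, ice-cold Tris washes.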

Test [4] has as its target T3, 5-hydroxytryptamine receptor 1A (Homo sapiens) (UniProt P08908).
T3 sequence (whole entry): T2 sequence (P08908 whole entry)
As to the kind of experiment: Antagonist activity at recombinant human 5-HT1A receptor expressed in HEK293 cells assessed as inhibition of 8-OH-DPAT-induced decrease in cAMP level at 10^-6M after 30 mins in presence of forskolin by TR-FRET assay relative to control. The class given is functional, cell-based. In a few lines:
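Stable HEK293 cells grown in DMEM with 10% dialysed FBS and G418, resuspended in HBSS/HEPES buffer with 0.5 mM IBMX and 0.1% BSA. Stimulated with 1 µM forskolin plus 1 µM (R)-(+)-8-OH-DPAT alongside test ligand, 30 min at room temperature. cAMP by LANCE Ultra TR-FRET after lysis, 1 h.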

T1 sequence (P34969 whole entry): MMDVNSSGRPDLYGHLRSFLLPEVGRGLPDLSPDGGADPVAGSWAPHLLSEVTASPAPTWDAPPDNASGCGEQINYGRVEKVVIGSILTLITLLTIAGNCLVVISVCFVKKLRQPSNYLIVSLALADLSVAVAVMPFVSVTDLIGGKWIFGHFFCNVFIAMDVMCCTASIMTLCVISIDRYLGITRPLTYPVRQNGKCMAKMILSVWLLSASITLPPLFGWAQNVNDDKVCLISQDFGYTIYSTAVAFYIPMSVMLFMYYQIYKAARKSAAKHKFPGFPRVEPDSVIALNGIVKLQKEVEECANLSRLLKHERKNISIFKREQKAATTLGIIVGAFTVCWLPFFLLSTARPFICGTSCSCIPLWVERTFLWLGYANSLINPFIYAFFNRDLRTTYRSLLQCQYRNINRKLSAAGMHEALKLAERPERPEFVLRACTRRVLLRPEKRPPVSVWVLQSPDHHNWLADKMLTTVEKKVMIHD

On to `CC1CCN(CC[C@H]2CCCN2S(=O)(=O)c2cccc(O)c2)CC1`, for which, in test [1], the inhibition (commonly the change of the read-out against control, counted positive when it falls) turned out to be 97%.
For the molecule `O=c1cc(-c2ccccc2)ncn1CCCCCN1CCN(c2ccccc2)CC1`, the inhibitory constant (Ki) (in general, a dissociation constant, usually derived from enzyme kinetics or from competition with a known ligand) in test [2] stood at 111 nM; in test [3] it was 613 nM.
The corresponding values for `c1ccc(-c2cc(OCCCCCN3CCN(c4ccccc4)CC3)ncn2)cc1` are 33.5 nM and 143 nM.
The corresponding values for `c1ccc(CN2CCN(CCCCCOc3cc(-c4ccccc4)ncn3)CC2)cc1` are 1030 nM and 990 nM.
Turning to `O=c1cc(-c2ccccc2)ncn1CCCCCN1CCN(Cc2ccccc2)CC1`, the inhibition constant Ki in test [2] came to 772 nM; in test [3], 1330 nM.
With `CCOc1ccccc1N1CCN(CCCCCn2c(C)nc3ccccc3c2=O)CC1`, the inhibition is 19.5% in test [1] and 18% in test [4]. Besides, the results for the Ki in test [2] and in test [3] were 2.99 nM and 8.42 nM, respectively.
`Cc1nc(OCCCCCN2CCN(c3ccc(Cl)cc3)CC2)c2ccccc2n1`: the figures for the Ki in test [2] and in test [3] were 52.1 nM and 181 nM, respectively.
The corresponding values for `Cc1nc2ccccc2c(=O)n1CCCCCN1CCN(c2ccc(Cl)cc2)CC1` are 100 nM and 327 nM.
The corresponding values for `O=c1cc(-c2ccccc2)ncn1CCCCCN1CCN(c2cccc(Cl)c2)CC1` are 17.8 nM and 94.7 nM.
The like results for `Clc1ccc(N2CCN(CCCCCOc3cc(-c4ccccc4)ncn3)CC2)cc1` were, in that order, 90.3 nM and 1380 nM.
For the molecule `Cc1nc(OCCCCCN2CCN(c3ccccc3)CC2)c2ccccc2n1`, the Ki was 24.7 nM in test [2] and 276 nM in test [3].
With `CCOc1ccccc1N1CCN(CCCCCOc2cc(-c3ccccc3)ncn2)CC1`, the figures for the inhibition in test [1] and in test [4] were 5.5% and 6%, respectively. The inhibition constant (Ki) in test [2] amounted to 6.96 nM; in test [3], 23.5 nM.
For the molecule `Cc1nc2ccccc2c(=O)n1CCCCCN1CCN(c2ccccc2)CC1`, the Ki in test [2] came out at 18.6 nM; in test [3] it was 53.7 nM.
The corresponding values for `Cc1nc2ccccc2c(=O)n1CCCCCN1CCN(c2cccc(Cl)c2)CC1` are 8.21 nM and 35.1 nM.
The corresponding values for `CCOc1ccccc1N1CCN(CCCCCn2cnc(-c3ccccc3)cc2=O)CC1` are 25.9 nM and 45.1 nM.
The like results for `Clc1cccc(N2CCN(CCCCCOc3cc(-c4ccccc4)ncn3)CC2)c1` were, in that order, 17.4 nM and 44.8 nM.
For `O=c1cc(-c2ccccc2)ncn1CCCCCN1CCN(c2ccc(Cl)cc2)CC1`, the inhibition constant (Ki) stood at 167 nM in test [2] and 1310 nM in test [3].
